Reference: PubChem BioAssay AID602221 (Southern Research Specialized Biocontainment Screening …, 2012)
The source made the active and inactive calls.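 The calls were made as follows: active = inhibition of 30% or more at any tested concentration; inactive = the rest.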

target: Aspartyl aminopeptidase (Homo sapiens) (UniProt Q9ULA0); assay: inhibition of human DNPEP peptide cleavage – biochemical, QFRET fluorogenic substrate, set 2, counter-screen for PfM18AAP inhibitor project, dose response (AID 602221); conditions: recombinant hM18AAP, H-Glu-NHMec fluorogenic cleavage
Outline: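 Measure: % inhibition and IC50, curve bounds fixed 0–100; Test system: recombinant human M18 aspartyl aminopeptidase; Input: hM18AAP at 5 µg/mL final; Measured by: fluorescence, ex 370/em 460 nm; Replication: triplicate; Buffer or medium: Tris pH 7.5 with CoCl2 and 2% DMSO; Times: 90 min reaction, room temperature; Reagent: H-Glu-NHMec substrate, 0.1 mM.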

SMILES | IC50
CN1CCN(CCc2ccc(O)c(O)c2)CC1 | 29.3 µM
Oc1ccc(CCNc2ccnc3ccccc23)cc1O | 7.26 µM

The next lines start with the values.

IC50 | SMILES
6.49 µM | CN1CCN(CCCc2ccc(O)c(O)c2)CC1
6.04 µM | CCc1ccc(NC(=O)Cc2nc(-c3ccc(O)c(O)c3)cs2)cc1
4.78 µM | Oc1ccc(-c2csc(NC3CCCC3)n2)cc1O
3.7 µM | CN1CCN(c2nc(-c3ccc(O)c(O)c3)cs2)CC1
2.25 µM | Oc1ccc(-c2csc(Nc3ncccn3)n2)cc1O
0.95 µM | Oc1ccc(CCNc2c3ccccc3nc3ccccc23)cc1O

same assay, conditions: recombinant hM18AAP, H-Glu-NHMec fluorogenic cleavage; at 100 µM (top of the series)

SMILES | inhibition
COc1ccc(CCNC(c2ccccc2)c2ccccc2)cc1OC | inactive
COc1ccc(CCCN2CCN(C)CC2)cc1OC | inactive
